# Assay outcomes deposited in PubChem by several laboratories.
# HIV Env fusion: HIV envelope-mediated fusion inhibition. AID 651610. 360,000 tested, 1.1% active. HeLa-JRFL Env/CEM21 cell fusion, luciferase. inhibition, % at 12.3 µM;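 active = mean replicate inhibition score of at least 50 and every replicate individually at or above 50; inconclusive = only one of the two criteria met; inactive = mean below 50 and not all replicates reaching 50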;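 note: 0% = plate neutral controls and 100% = maraviroc near 300 nM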
# Glyco luc inh: N-linked glycosylation inhibition; D54 ERlucT glycosylation luciferase reporter, 24 h; percent of 100 nM tunicamycin response; reporter increase, % at 12.5 µM; 360,000 tested, 0.23% active;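 active = mean luciferase reporter signal, scaled so untreated is 0 and the glycosylation-blocking control 100, at or above a set limit in every replicate; inconclusive = mean reaches the limit but not every replicate does; inactive = mean below the limit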;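 note: luciferase carries N-glycosylation sites so blocking glycosylation raises the light; 0% = median of neutral control wells and 100% = median of 100 nM tunicamycin wells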
# Rtt109 HAT inh: inhibitors of Candida albicans Rtt109/Vps75 histone acetyltransferase; Q5AAJ8; purified Rtt109/Vps75, ThioGlo CoA-SH fluorescence, 4 h; inhibition, % at 34.9 µM; 330,000 tested, 0.16% active;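 active = inhibition of at least 50% in every replicate; inconclusive = best replicate reaches 50% inhibition but some replicates fall short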
# Target sequence (Q5AAJ8 whole entry, looked up): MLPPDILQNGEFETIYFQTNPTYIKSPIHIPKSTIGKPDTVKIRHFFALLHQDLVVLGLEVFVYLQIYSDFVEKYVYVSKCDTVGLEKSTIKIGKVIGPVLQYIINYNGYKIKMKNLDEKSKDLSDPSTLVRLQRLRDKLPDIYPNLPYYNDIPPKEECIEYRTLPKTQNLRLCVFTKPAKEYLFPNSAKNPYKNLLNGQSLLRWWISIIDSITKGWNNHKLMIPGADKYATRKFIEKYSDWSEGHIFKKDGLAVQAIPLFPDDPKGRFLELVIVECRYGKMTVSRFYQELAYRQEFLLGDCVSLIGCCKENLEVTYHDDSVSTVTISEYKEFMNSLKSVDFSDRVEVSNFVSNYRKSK
# Arr AP2 block: human beta-arrestin and AP2 interaction inhibition; FITC-arrestin peptide / GST-AP2 beads, flow cytometry; AP2 beta2 appendage carries R879A mutation; inhibition, % at 10 µM; 340,000 tested, 0.31% active;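 active = inhibition above a set limit, near 3 SD of compounds lacking own fluorescence, cut at about 54% in these data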;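 note: plate controls were DMSO wells for no effect and 5 µM unlabelled arrestin peptide for full effect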
#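 System: GST-AP2 R879A glutathione beads; medium: PBS, Tween 20 0.05%, BSA 0.1%; reagent: fluorescein-tagged arrestin peptide at 50 nM final; schedule: pre-incubation 12 min, peptide binding 1 h, room temperature; detection: flow cytometry, FL1 (488/535 nm); read-out: inhibition as reduced fluorescein signal on beads, percent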
# PfHsp90 set2: reduces growth (ATP signal) of yeast expressing P. falciparum Hsp90; AID 504621; S. cerevisiae expressing PfHsp90, BacTiter-Glo ATP, 48 h; yeast lacking PDR1 and PDR3 efflux regulators; 310,000 tested, 0.32% active; inhibition, % at 9.4 µM;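 active = every replicate shows inhibition above about 80%, whatever the replicate mean, limit read from the data; inconclusive = mean inhibition reaches the set limit but some replicate falls short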;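 note: 0% = DMSO neutral controls and 100% = 20 µM radicicol positive controls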
# PAX8 reporter: lowers PAX8-driven luciferase in RMG-I cells | inhibition, % at 12.6 µM | 360,000 tested, 1.2% active | RMG-I TPO-luciferase reporter, SteadyGlo, 24 h | AID 652154;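 active = mean replicate inhibition at least 60% with every replicate also reaching 60%; inconclusive = only one of the two criteria is met; inactive = mean below 60% and not all replicates reaching 60%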;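 note: luciferase light reporting Pax8 driven TPO promoter activity; plate controls were median of neutral control wells for no effect and mitoxantrone controls for full effect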
# * hit, by the source's call; u = inconclusive; x = no result given; [ ] = remark or other dose. Hits are enriched below; roughly 2.3% of the tested compounds scored in any of these assays.
SMILES,HIV Env fusion,Glyco luc inh,Rtt109 HAT inh,Arr AP2 block,PfHsp90 set2,PAX8 reporter
C[C@H](CO)N1C[C@H](C)[C@H](CN(C)Cc2ccncc2)Oc2ccc(NS(=O)(=O)c3ccccc3)cc2CC1=O,x,x,x,x,x,-13
CO[C@H]1CN(C)C(=O)c2cc(NC(=O)c3nc4ccccc4s3)ccc2OC[C@H](C)N(Cc2cccnc2)C[C@H]1C,x,x,x,x,x,88*
CC1Cc2ccccc2N1C(=O)COC(=O)c1cccnc1Cl (centres undefined),x,4,19,13,-2,x
COc1ccccc1C(=O)Nc1nc2ccc(S(C)(=O)=O)cc2s1,-109,-4,-5,0,-7,x
O=C(Nc1ccc2c(c1)[C@H]1C[C@@H](CC(=O)N3CCCCC3)O[C@H](CO)[C@H]1O2)c1ccc2c(c1)OCO2,9[16.7 µM],x,x,x,x,4
O=C(Nc1ccccc1O)c1ccc(NS(=O)(=O)c2cccc3cccnc23)cc1,-144,83*,4,18,21,28
O=C(Cc1ccccn1)N[C@@H]1CC[C@H](CC(=O)N2CCCCC2)O[C@H]1CO,-1[16.7 µM],x,x,x,x,-6
C[C@@H]1CN([C@@H](C)CO)C(=O)c2cccc(NC(=O)Nc3ccc(F)cc3)c2O[C@@H]1CN(C)Cc1ccccc1,-22[16.7 µM],x,x,x,x,-27
CCC(C)(C)NC(=O)C(NS(=O)(=O)c1cccs1)c1ccccc1 (centres undefined),71*,1,12,-1,9,-11
C[C@@H]1CN([C@H](C)CO)C(=O)c2cc(NC(=O)Nc3ccc(C(F)(F)F)cc3)ccc2O[C@@H](C)CCCCO[C@H]1CN(C)S(C)(=O)=O,19[16.7 µM],x,x,x,x,73*
CNC[C@H]1OCCCC[C@H](C)Oc2ccc(NS(=O)(=O)c3ccccc3)cc2C(=O)N([C@@H](C)CO)C[C@@H]1C,-6[16.7 µM],x,x,x,x,-5
COc1ccc(-n2nnnc2-c2cccc(OC)c2)cc1,56*,16,9,27,-4,25
COc1ccccc1-c1ccc2c(c1)[C@H]1[C@H](CCN1S(=O)(=O)c1ccccc1OC)[C@@H](CO)N2,x,x,x,x,x,65*
CCN(C[C@H]1N[C@@](C)(C(=O)OC)[C@H]2C(=O)N(Cc3ccccc3)C(=O)[C@@H]12)S(=O)(=O)c1ccc(F)cc1,37,1,-3,-11,-4,-3
C[C@H]1CN([C@@H](C)CO)C(=O)Cc2cc(NS(=O)(=O)c3ccc(Cl)cc3)ccc2O[C@H]1CN(C)CC1CCCCC1,12[16.7 µM],x,x,x,x,33
Cc1ccc(S(=O)(=O)N(C)C[C@@H]2OCCCC[C@H](C)Oc3ccc(NS(=O)(=O)c4ccc(F)cc4)cc3C(=O)N([C@H](C)CO)C[C@H]2C)cc1,8[16.7 µM],x,x,x,x,87*
CCCNC(=O)N1C[C@@H](O)COC[C@@H]2O[C@H](CC(=O)N3CCC(Cc4ccccc4)CC3)CC[C@H]21,13[16.7 µM],x,x,x,x,0
C[C@@H]1CCCCO[C@@H](CN(C)CC2CCCCC2)[C@@H](C)CN([C@@H](C)CO)C(=O)c2cc(NC(=O)Nc3ccc(C(F)(F)F)cc3)ccc2O1,42[16.7 µM],x,x,x,x,100*
C[C@@H]1CCCCO[C@H](CN(C)Cc2ccncc2)[C@H](C)CN([C@@H](C)CO)C(=O)c2cc(NC(=O)NC3CCCCC3)ccc2O1,-423[16.7 µM],x,x,x,x,83*
O=c1[nH]nnc2c1ncn2C1OC(CO)C(O)C1O (centres undefined),u,-7,x,x,x,97*
CC1(C)CC(=O)C=C(c2ccc(F)cc2OCc2ccccc2)C1,77*,-3,-9,-3,-2,-1
O=C(NCCCCCCNC(=O)OCc1ccccc1)OCc1ccccc1,-91,1,6,35,x,-97
COc1ccc(S(=O)(=O)Nc2ccc3c(c2)C(=O)N([C@H](C)CO)C[C@@H](C)[C@H](CN(C)Cc2ccc(Cl)c(Cl)c2)OCCCC[C@@H](C)O3)cc1,19[16.7 µM],x,x,x,x,66*
CS(=O)(=O)Nc1ccc2c(c1)[C@@H]1C[C@H](CC(=O)NCC(F)(F)F)O[C@@H](CO)[C@@H]1O2,-11[16.7 µM],x,x,x,x,-14
Cc1noc(C)c1S(=O)(=O)Nc1ccc2c(c1)C(=O)N([C@H](C)CO)C[C@@H](C)[C@@H](CN(C)S(=O)(=O)c1ccc(Cl)cc1)OCCCC[C@H](C)O2,-45[16.7 µM],x,x,x,x,70*
C#CC(=O)N(c1ccc(OC)cc1OC)C(C(=O)NC1CCCC1)c1cccs1 (centres undefined),109*,-22,u,19,5,93*
O=C(Nc1ccccc1F)N[C@@H]1CC[C@@H](CCNS(=O)(=O)c2ccc(F)cc2)O[C@@H]1CO,-8[16.7 µM],x,x,x,x,x
COc1ccc(S(=O)(=O)N(C)C[C@@H]2Oc3ccc(NS(=O)(=O)c4ccc(C)cc4)cc3C(=O)N([C@H](C)CO)C[C@@H]2C)cc1,x,x,x,x,x,0
COc1ccc(C2NC(=O)C(C#N)=C(S)N2c2cccc(C)c2)cc1OC (centres undefined),-4,0,74*,13,-2,-10
